# Compound activity (PubChem)
# ABHD5-PLIN5 inh = ABHD5-PLIN5 protein interaction inhibition. Q00G26+Q8WTS1. Split G. princeps luciferase complementation, luminescence, 4 h. inhibition, % at 4 µM. actives 0.78% (n = 360,000);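 active means inhibition above the mean inhibition across every tested compound plus 3 SD, cut at about 22% in these data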;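 further: 0% = DMSO only wells and the 100% control is not disclosed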
# NadD block = inhibitors of Staphylococcus aureus NadD | purified NadD enzyme, colorimetric absorbance read-out | AID 602399 | inhibition, % at 20 µM | actives 0.78% (n = 360,000); in the data active means inhibition above about 26%
# Rin1-Abl PPI inh = human Rin1-Abl interaction inhibition | P00519+Q13671 | TR-FRET Rin1/Abl binding, biochemical | inhibition, % at 7.35 µM | actives 0.4% (n = 360,000) | AID 588664; in the data active means inhibition above about 5%, passing the limit was not always enough
# Rpn11 inh = Rpn11 (human) deubiquitinase inhibition; human 26S proteasome, Ub4-pepOG fluorescence polarization; 20S core pre-blocked with epoxomicin; inhibition, % at 20 µM; actives 0.59% (n = 360,000);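 active means inhibition at 20 µM, scaled to each plate's controls, above about 33%, limit read from the data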
# Target sequence (O00487 whole entry, looked up): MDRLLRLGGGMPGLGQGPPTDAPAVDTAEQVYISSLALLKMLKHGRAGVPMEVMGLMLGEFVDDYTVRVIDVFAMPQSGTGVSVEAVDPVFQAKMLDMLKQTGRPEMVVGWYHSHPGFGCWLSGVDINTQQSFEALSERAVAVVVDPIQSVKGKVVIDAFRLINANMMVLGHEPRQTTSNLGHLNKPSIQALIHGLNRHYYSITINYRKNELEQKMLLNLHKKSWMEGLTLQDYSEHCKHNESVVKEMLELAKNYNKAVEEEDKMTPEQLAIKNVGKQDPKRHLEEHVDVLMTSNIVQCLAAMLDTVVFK
# XiGFP reactiv = activators of X-chromosome reactivation in mouse fibroblasts. XiGFP mouse fibroblasts, % GFP-positive cells imaging, 3 d; cells co-treated with 5-aza-dC sensitizer; scaled so ellipticine positive control = 100%. actives 0.055% (n = 360,000). activation, % at 7.58 µM. AID 743238;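 active means mean normalized replicate activation at least 10% and every replicate at or above 10%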;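 further: 0% = median of on-plate neutral control wells and 100% = ellipticine 6 µM median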
#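 System: 68-5-11 XiGFP fibroblast line | Buffer or medium: DMEM containing 5-aza-dC | Compound: Single point | Times: Compounds 3 days, fix/stain 15 min at room temperature | Benchmarks: Positive control ellipticine, 6 µM final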
# Rpn11 inh conf = confirmation of human proteasome Rpn11 inhibitors. shares compounds with Rpn11 inh. purified human 26S proteasome, Ub4-pepOG fluorescence polarization; proteasome pretreated with epoxomicin. inhibition, % at 20 µM. actives 29% (n = 1,900); in the data active means inhibition above about 40%
# MMP-2 inh = counter-screen for RPN11 inhibitors: inhibition of human MMP-2; recombinant MMP-2, FRET peptide cleavage fluorescence; actives 4% (n = 1,900); shares compounds with Rpn11 inh; inhibition, % at 20 µM; in the data active means inhibition above about 40%;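 further: human MMP-2 activated beforehand with APMA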
# Thrombin inh = blocks bovine thrombin, flagging nonselective RPN11 hits; shares compounds with Rpn11 inh; AID 602333; bovine thrombin cleavage of Ub4-pepOG, fluorescence polarization; actives 13% (n = 1,900); inhibition, % at 20 µM;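 active means mean inhibition at least 40% at 20 µM, or signal 3 deviations below plate average, so some actives read negative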;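 further: plate controls were thrombin with DMSO for no effect and buffer wells lacking thrombin for full effect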
# Rin1-Abl confirm = confirmation of inhibitors of human Rin1-Abl interaction; shares compounds with Rin1-Abl PPI inh; TR-FRET Rin1-Abl binding, purified proteins; inhibition, % at 7.35 µM; actives 49% (n = 1,300); AID 602124
# GFP quencher = quenches GFP fluorescence, counter-screen for Rin1-Abl inhibitors. shares compounds with Rin1-Abl PPI inh. inhibitors/quenchers counterscreen. inhibition, % at 6.75 µM. actives 8.5% (n = 1,300). AID 602125;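 further: ABL1-eGFP fusion protein alone without its partner RIN1-SBP; 0% = protein with vehicle and 100% = wells lacking protein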
# GFP quench dose = quenches GFP in dose response, Rin1-Abl counter-screen; 230 tested, under 10 active; AID 602182; GFP fluorescence interference/quenching counterscreen; IC50, µM; shares compounds with Rin1-Abl PPI inh; call rule not given here;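 further: ABL1-eGFP fusion protein alone without its RIN1 binding partner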
# ABHD5-PLIN5 conf = confirmation of human ABHD5-PLIN5 interaction inhibitors; shares compounds with ABHD5-PLIN5 inh; biochemical ABHD5-PLIN5 interaction, luminescence; actives 67% (n = 2,200); inhibition, % at 4 µM; in the data active means inhibition above about 23%;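 further: 0% = DMSO vehicle wells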
# HNF4 split-luc = counter-screen for ABHD5-PLIN5 inhibitors: HNF4 split-luciferase | AID 651674 | shares compounds with ABHD5-PLIN5 inh | inhibition, % at 4 µM | actives 77% (n = 2,200) | HNF4 dimerization, luminescence, biochemical;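 active means mean inhibition across replicate wells exceeding the computed hit threshold, cut at about 13% in these data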;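 further: light from luciferase halves that rejoin when HNF4 fusion proteins dimerize; 0% = DMSO only wells and the 100% control is not given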
# * hit, by the source's call; . = not tested or not shown. Compounds with a hit are over-represented: about 1.9% of the library has one in this group of screens. Unless noted, no stated cut-off is given here; in the data, active means inhibition above about 6.5%; inactive means the rest.
SMILES,ABHD5-PLIN5 inh,NadD block,Rin1-Abl PPI inh,Rpn11 inh,XiGFP reactiv,Rin1-Abl confirm,GFP quencher,others
Cc1cccc(S(=O)(=O)N2[C@@H]3c4ccc(-c5ccc(F)cc5)c(=O)n4C[C@H]2[C@H](CO)[C@H]3C(=O)O)c1,.,.,.,.,0.1,.,.,
NC(=O)c1cn(C2CCCCC2)c2ccccc2c1=O,0.2,-6.9,10.1*,-6.1,0.0,11.3*,-0.3,
COC(=O)[C@H]1[C@H](CO)[C@H]2Cn3c(ccc(/C=C/c4ccccc4)c3=O)[C@@H]1N2C(=O)C1CC1,.,.,.,.,0.7,.,.,
Nc1c(C(=O)NC2CCCC2)c2nc3ccccc3nc2n1CC1CCCO1 (stereo not given),-47.2,-7.0,19.2*,20.5,.,1.3,0.6,
COCC(=O)N1[C@@H]2Cn3c(ccc(C4=CCCC4)c3=O)[C@H]1[C@@H](C(=O)OC)[C@@H]2CO,.,.,.,.,0.1,.,.,
COC(=O)[C@@H]1[C@@H](CO)[C@@H]2Cn3c(ccc(-c4cccc(F)c4)c3=O)[C@H]1N2Cc1ccncc1,.,.,.,.,0.2,.,.,
Brc1ccc(Oc2cc(Br)c(Br)cc2Br)c(Br)c1,7.0,0.8,8.2*,0.4,.,13.2*,-1.6,
O=C1NC(=O)C(Sc2ccccc2[N+](=O)[O-])C(=O)N1,-4.3,2.6,3.8,8.8,0.1,.,.,
O=C(Cc1ccccn1)N1CC2(C1)[C@H](c1ccccc1)[C@H](CO)N2Cc1ccccn1,.,.,.,.,0.0,.,.,
O=C(O)[C@@H]1[C@@H](CO)[C@@H]2Cn3c(ccc(-c4cncnc4)c3=O)[C@H]1N2C(=O)NC1CCCC1,.,.,.,.,0.3,.,.,
COc1ccccc1-n1c(O)c(/C=C2\C=Nc3ccccc32)c(=O)[nH]c1=O,28.6*,0.9,-0.4,47.8*,0.0,.,.,Rpn11 inh conf=5.5;MMP-2 inh=1.3;Thrombin inh=0.1;ABHD5-PLIN5 conf=23.9*;HNF4 split-luc=28.3*
O=C(Cc1cccnc1)N1CCCCN2[C@H](CO)[C@@H](c3ccc(/C=C/c4ccccc4)cc3)[C@H]2C1,.,.,.,.,-0.1,.,.,
Oc1ccc(C[C@H]2NCCc3cc(O)c(O)cc32)cc1O,8.3,3.1,62.4*,-14.8,0.1,70.4*,3.8,GFP quench dose=>67.5
Oc1ccc(CC2CC3CCN2CC3)cc1O (stereo not given),-2.1,-2.6,-1.2,-3.2,.,.,.,
CC/C(CC(c1ccccc1)c1c(O)c2ccccc2oc1=O)=N\NC(N)=S (stereo not given),-4.8,-4.2,5.9*,-33.8,0.4,5.2,0.3,
COc1ccc(Cn2c(N)c(C(=O)NCc3ccco3)c3nc4ccccc4nc32)cc1OC,4.7,12.8,15.3*,46.2*,.,-3.9,-0.2,Rpn11 inh conf=-3.5;MMP-2 inh=-37.3;Thrombin inh=-1.9
N#CC1c2ccccc2-n2nncc2CN1S(=O)(=O)c1ccccc1 (stereo not given),1.0,1.9,10.0*,-5.9,0.0,3.3,-0.1,
COc1ccc(-c2cc(-c3ccccc3)[n+](C)c(-c3ccccc3)c2)cc1,-7.7,13.8,-0.7,-4.5,0.0,.,.,
CCCCC(=O)N/N=C/c1c(O)n(Cc2ccc(F)cc2)c(=O)[nH]c1=O,0.6,-1.0,-1.3,50.0*,0.0,.,.,Rpn11 inh conf=32.4;MMP-2 inh=-36.6;Thrombin inh=-0.9
c1ccc(-c2nc3ccccc3nc2-c2ccc(CN3CCC(n4nnc5ccccc54)CC3)cc2)cc1,.,.,.,.,0.1,.,.,
CC=Cc1ccc2n(c1=O)C[C@H]1[C@H](CO)[C@@H](C(=O)OC)[C@@H]2N1C(=O)CC1CC1 (mixture of isomers),.,.,.,.,1.7,.,.,
O=C(O)[C@H]1[C@H](CO)[C@H]2Cn3c(ccc(-c4ccc(F)cc4)c3=O)[C@@H]1N2CC1CCCC1,.,.,.,.,0.0,.,.,
NC(=O)C1(N2CCCCC2)CCN(Cc2ccccc2)CC1,5.4,-2.6,7.9*,0.2,.,-0.3,0.4,
C[C@H](CO)N1C[C@H](C)[C@H](CN(C)C(=O)Oc2ccccc2)OCc2ccccc2-c2c(n(C)c3ccccc23)C1=O,.,.,.,.,0.1,.,.,
CCCC(C)C(=O)NC1CCSC1=O (stereo not given),-0.2,-0.2,4.9*,-6.1,.,0.0,-1.0,
O=C1NC(=O)N(Cc2ccccc2)C(=O)/C1=C\C=C\c1ccco1,27.7*,2.1,1.8,50.4*,0.2,.,.,Rpn11 inh conf=28.5;MMP-2 inh=11.2;Thrombin inh=20.6;ABHD5-PLIN5 conf=96.7*;HNF4 split-luc=63.9*
O=C(O)[C@@H]1[C@@H](CO)[C@@H]2Cn3c(cccc3=O)[C@H]1N2C(=O)c1ccccc1,.,.,.,.,0.0,.,.,
C[C@]12CC[C@H](O)CC1=CC(=O)C1C2CC[C@]2(C)C(=O)CCC12 (stereo not given in full),8.3,0.6,12.9*,-1.5,0.0,6.2,-1.1,
